The source made the active and inactive calls. The calls are words filed in the database; no cut-off is given here.
Assays:
[1] = biological target: Beta-2 adrenergic receptor (Cavia porcellus) (UniProt Q8K4Z4); assay: Competitive inhibition of beta2-adrenergic receptor in guinea pig tracheal chain assessed as reversal of isoproterenol-induced effect at 3.44 X 10^-8 M to 1.376 X 10^-7 M after 15 mins
Method in brief: (§1)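 Isolated guinea pig tracheal chain in Krebs bicarbonate Ringer at 36.5 ± 0.5 °C, gassed with O2 containing 5% CO2. Tone raised with acetylcholine, then cumulative isoproterenol (1×10^-5 to 1×10^-4 M) given after 15-min antagonist exposure. pA2 by linear extrapolation; mean ± SE, n experiments.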

[2] = test system: Cavia porcellus; assay: Anesthetic effect in guinea pig at 0.1 % by intradermal wheal method; type: functional, organism-based
[3] = test system: Heart; assay: Antiarrhythmic activity against guinea pig auricle; type: functional, tissue-based; conditions: Cavia porcellus
Method in brief: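 Electrically driven isolated guinea pig auricles (Dawes method).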

[4] = biological target: Beta-2 adrenergic receptor (Cavia porcellus) (UniProt Q8K4Z4); assay: Inhibition of beta2-adrenergic receptor in guinea pig tracheal chain assessed as reversal of isoproterenol-induced effect at 3.44 X 10^-8 M to 1.376 X 10^-7 M incubated for 15 mins followed by compound washout measured after 30 to 60 mins; conditions: Trachea
[5] = biological target: Beta-2 adrenergic receptor (Cavia porcellus) (UniProt Q8K4Z4); assay: Competitive inhibition of beta2-adrenergic receptor in guinea pig tracheal chain assessed as reversal of isoproterenol-induced effect at 1.376 X 10^-7 M to 2.752 X 10^-7 M after 15 mins; method in brief: as §1
[6] = biological target: Beta-2 adrenergic receptor (Cavia porcellus) (UniProt Q8K4Z4); assay: Inhibition of beta2-adrenergic receptor in guinea pig tracheal chain assessed as reversal of isoproterenol-induced effect at 1.376 X 10^-7 M to 2.752 X 10^-7 M incubated for 15 mins followed by compound washout measured after 30 to 60 mins; conditions: Trachea
[7] = test system: Felis catus; assay: Reversal of epinephrine-induced increase in mean arterial blood pressure in cat at 2.5 mg/kg, iv; type: functional
[8] = test system: Felis catus; assay: Reversal of isoproterenol-induced increase in mean arterial blood pressure in cat assessed as depressor phase at 2.5 mg/kg, iv; type: functional
[9] = biological target: Beta-2 adrenergic receptor (Cavia porcellus, UniProt Q8K4Z4); assay: Inhibition of beta2-adrenergic receptor in guinea pig tracheal chain assessed as reversal of isoproterenol-induced effect after 15 mins; parameters: species or system Trachea; conditions: read-out: pA2 (converted)
[10] = biological target: Beta-1 adrenergic receptor (Cavia porcellus, UniProt B0FL73); assay: Inhibition of beta1-adrenergic receptor in guinea pig auricle assessed as reversal of isoproterenol-induced effect; conditions: read-out: pA2 (converted)
[11] = test system: Felis catus; assay: Reversal of isoproterenol-induced increase in mean arterial blood pressure in cat assessed as pressor phase at 2.5 mg/kg, iv; type: functional
[12] = biological target: Beta-2 adrenergic receptor (Cavia porcellus) (UniProt Q8K4Z4); assay: Competitive inhibition of beta2-adrenergic receptor in guinea pig tracheal chain assessed as reversal of isoproterenol-induced effect at 5.868 X 10^-7 M to […] after 15 mins; method in brief: as §1
[13] = test system: Ileum; assay: Cholinolytic activity in guinea pig ileum at 2.94 X 10^-7 M to 1.176 X 10^-6 M in presence of acetylcholine; type: functional, tissue-based; conditions: Cavia porcellus
Method in brief: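 Isolated guinea pig ileum in oxygenated Tyrode solution at 36.5 ± 0.5 °C. Acetylcholine used as spasmogen; antagonism of contraction by test agent assessed.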

[14] = test system: Trachea; assay: Cholinolytic activity in guinea pig trachea at 2.94 X 10^-7 M to 1.176 X 10^-6 M in presence of acetylcholine; type: functional, tissue-based; conditions: Cavia porcellus
Method in brief: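 Guinea pig tracheal chain in Krebs bicarbonate Ringer at 36.5 ± 0.5 °C, gassed with O2/5% CO2. Acetylcholine responses examined in presence of test agent.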

[15] = biological target: Beta-2 adrenergic receptor (Cavia porcellus) (UniProt Q8K4Z4); assay: Inhibition of beta2-adrenergic receptor in guinea pig tracheal chain assessed as reversal of isoproterenol-induced effect at 5.868 X 10^-7 M to […] incubated for 15 mins followed by compound washout measured after 30 to 60 mins; conditions: Trachea
[16] = biological target: Beta-2 adrenergic receptor (Cavia porcellus) (UniProt Q8K4Z4); assay: Competitive inhibition of beta2-adrenergic receptor in guinea pig tracheal chain assessed as reversal of isoproterenol-induced effect at 5.36 X 10^-9 M to 8.576 X 10^-8 M after 15 mins; method in brief: as §1
[17] = biological target: Beta-2 adrenergic receptor (Cavia porcellus) (UniProt Q8K4Z4); assay: Inhibition of beta2-adrenergic receptor in guinea pig tracheal chain assessed as reversal of isoproterenol-induced effect at 5.36 X 10^-9 M to 8.576 X 10^-8 M incubated for 15 mins followed by compound washout measured after 30 to 60 mins; conditions: Trachea

Sequence of Beta-2 adrenergic receptor (Cavia porcellus) (Q8K4Z4 whole entry, looked up): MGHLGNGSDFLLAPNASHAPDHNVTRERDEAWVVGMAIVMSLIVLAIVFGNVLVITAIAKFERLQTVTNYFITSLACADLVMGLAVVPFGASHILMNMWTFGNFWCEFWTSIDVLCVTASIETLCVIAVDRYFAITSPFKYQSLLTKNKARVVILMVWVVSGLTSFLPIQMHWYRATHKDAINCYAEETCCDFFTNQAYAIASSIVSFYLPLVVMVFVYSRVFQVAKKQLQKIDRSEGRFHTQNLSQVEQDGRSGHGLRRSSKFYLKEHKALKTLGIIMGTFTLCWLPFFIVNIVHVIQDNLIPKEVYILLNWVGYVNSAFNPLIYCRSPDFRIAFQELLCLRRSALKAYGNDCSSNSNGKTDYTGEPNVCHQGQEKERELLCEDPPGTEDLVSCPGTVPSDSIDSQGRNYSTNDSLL
Sequence of Beta-2 adrenergic receptor (Q8K4Z4 whole entry): as the sequence (Q8K4Z4 whole entry, looked up) above
Sequence of Beta-1 adrenergic receptor (B0FL73 whole entry): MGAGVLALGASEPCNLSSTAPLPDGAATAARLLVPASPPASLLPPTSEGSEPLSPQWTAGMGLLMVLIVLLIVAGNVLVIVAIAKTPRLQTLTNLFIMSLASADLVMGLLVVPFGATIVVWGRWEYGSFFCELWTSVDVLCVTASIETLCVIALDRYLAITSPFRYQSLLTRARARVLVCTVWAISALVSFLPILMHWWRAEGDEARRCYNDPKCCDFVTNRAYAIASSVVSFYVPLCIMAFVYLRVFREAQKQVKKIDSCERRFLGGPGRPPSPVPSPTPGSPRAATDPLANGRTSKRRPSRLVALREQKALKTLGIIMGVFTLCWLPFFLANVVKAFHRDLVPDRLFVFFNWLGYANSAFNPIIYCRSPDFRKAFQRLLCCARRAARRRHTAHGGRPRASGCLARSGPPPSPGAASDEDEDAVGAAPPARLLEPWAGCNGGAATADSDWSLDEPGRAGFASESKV

| SMILES | Activity [2] | Activity [3] | Kb [9] [µM] | Kb [10] [µM] | Activity [7] [%] | Activity [8] [%] | further results |
| --- | --- | --- | --- | --- | --- | --- | --- |
| CC1(C)NC1C(O)c1ccccc1 (stereo in doubt; 1b) [listing 1 of 2 here] | inactive | inactive | – | – | – | – | inhibition [1]: Active; inhibition [4]: inactive |
| CC1(C)NC1C(O)c1ccccc1 (stereo in doubt; 1a) [listing 1 of 2 here] | inactive | inactive | – | – | – | – | inhibition [5]: Active; inhibition [6]: inactive |
| CC1(C)NC1C(O)c1ccccc1 (stereo in doubt; 1a) [listing 2 of 2 here] | – | – | 0.0619 | 43.2 | – | – | Activity ([7]; 2.5 mg/kg): 0%; Activity ([8]; 2.5 mg/kg): -10%; Activity ([11]; 2.5 mg/kg): 20% |
| CC(C)NCC(O)COc1cccc2ccccc12 (stereo not drawn) [PROPRANOLOL] | – | inactive | – | – | 45 | -100 | – |
| CC1(C)NC1C(O)c1ccc(Cl)c(Cl)c1 (stereo not drawn) | Active | Active | 0.398 | 17.4 | 0 | 0 | inhibition [12]: inactive; Activity [13]: Active; Activity [14]: Active; inhibition [15]: inactive; Activity [11]: -16% |
| CCN(CC)CCOC(=O)c1ccc(N)cc1 | inactive | inactive | – | – | – | – | – |
| CC1(C)NC1C(O)c1ccc2ccccc2c1 (stereo not drawn) | inactive | inactive | 0.00304 | 344 | 62 | -33 | inhibition [16]: Active; inhibition [17]: inactive; Activity [11]: 0% |
| CC1(C)NC1C(O)c1ccccc1 (stereo in doubt; 1b) [listing 2 of 2 here] | – | – | 0.0644 | 344 | – | – | Activity ([7]; 2.5 mg/kg): 11.1%; Activity ([8]; 2.5 mg/kg): 0%; Activity ([11]; 2.5 mg/kg): 0% |
